# Only some compounds are listed: those with a hit (about 4.3% of all), similar ones and a draw of the others.
# SMARCA2 activ: SMARCA2 (BRM) function activators, primary screen, cell-based, luminescence, high throughput; MG213 cells, MMTV-luciferase reporter, dexamethasone, overnight; activation, % at 9.1 µM; actives 1% (n = 370,000); AID 652017, 2013; in the data active = activation above about 7.8%;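 note: 0% = vehicle wells and 100% = reference activator wells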
# AHR activator: AHR activators, primary screen, cell-based, luminescence, luciferase reporter, human; actives 2.5% (n = 320,000); activation, % at 5 µM; Aryl hydrocarbon receptor (Homo sapiens), P35869; AHR-responsive luciferase reporter cells; in the data active = activation above about 47%;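 note: 0% = vehicle wells and 100% = reference agonist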
# SR-BI HDL uptake: inhibitors of SR-BI mediated HDL lipid uptake, primary screen, ldlA[mSR-BI] cells, fluorescence, single point; inhibition, % at 12.5 µM; ldlA[mSR-BI] CHO cells, DiI-HDL uptake fluorescence, 3 h; AID 488896, 2010; actives 0.96% (n = 320,000); Scavenger receptor class B member 1 (Mus musculus), Q61009;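 active = mean replicate inhibition of at least 70% and a set share of replicates each scoring 70 or more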;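 note: 0% = median of neutral control wells and 100% = median of positive control wells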
# Yeast superoxide: reduction of superoxide in aged yeast, primary screen, HTS; S. cerevisiae aged cells, superoxide DHE fluorescence; hits give low values; superoxide response (% of plate mean), % at 10 µM; actives 0.18% (n = 330,000); AID 2690, 2010;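 active = superoxide response under a set limit, about three screen SD below normal, cut at about 65% in these data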;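 note: yeast aged for seven days with compound at 30 °C before DHE staining; 100% = average MFI of all compound-treated wells on the plate with controls excluded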
# Lipid droplet: inhibitors of hepatocyte lipid droplet formation, primary screen, imaging, high-throughput imaging, BODIPY stain; AML12 mouse hepatocytes, oleate lipid droplets; inhibition, % at 6.5 µM; actives 0.4% (n = 240,000); AID 1656, 2009;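 active = lipid droplet intensity inhibited by at least 50%, with more than 500 cells counted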
#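 Assay system: AML12 mouse liver cells | Compound dosing: One dose, 6.5 µM compound | Read-out basis: Droplet intensity reduction, % inhibition | Measured by: Fluorescence imaging, 20x objective, two fields per well | Schedule: Overnight treatment with compound plus oleate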
# SR-BI DiI-HDL act: activators of SR-BI mediated DiI-HDL uptake, primary screen, ldlA[mSR-BI] CHO cells, DiI fluorescence | actives 0.096% (n = 320,000) | AID 504775, 2011 | 3 h; 100 = double the neutral-control signal | activation, % at 12.5 µM;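 active = mean replicate activation of at least 60% and every replicate at or above 60%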;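 note: 0% = median plate neutral-control signal and 100% = twice that signal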
#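 Material: SR-BI-overexpressing, LDLR-lacking CHO cells; schedule: compound exposure 3 h, 37 °C; reagent: DiI-labelled HDL at 10 µg/mL final; technique: bottom-read fluorescence, 550/595 nm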
# An asterisk follows results filed as active; ? = inconclusive; · = no result shown.
SMILES,SMARCA2 activ,AHR activator,SR-BI HDL uptake,Yeast superoxide,Lipid droplet,SR-BI DiI-HDL act
COC(=O)c1cc2c(c3c4cc(F)ccc4n(S(=O)(=O)c4cccc(C)c4)c13)C(=O)N(c1ccc(OC)cc1)C2,-5,·,·,·,·,·
COc1cccc(C(=O)Oc2c(Br)cc(Br)cc2/C=N/NC(=O)c2cc(C)[nH]n2)c1,-6,34,103*,105,14,-103
O=S1(=O)CCSC[C@@H](CN2CCN(c3ccccc3)CC2)N1,-5,·,·,·,·,·
C/C(=N/Nc1ccnc2cc(Cl)ccc12)c1ccc(N)cc1,3,57*,27,105,·,-27
Cc1ccc(O)c(NC(=S)NC(=O)c2ccccc2Cl)c1,0,60*,12,105,6,-12
O=S1(=O)N[C@H](c2ccccc2)COc2cc(Br)ccc21,-6,·,·,·,·,·
Cc1ccccc1COn1nnc2ccc(S(=O)(=O)N3CCOCC3)cc21,-1,-2,-11,93,·,11
O=C(NC1CCC(O)CC1)c1cc(-c2ccc(Cl)cc2)nc2ccccc12 (configuration not stated),-1,3,77*,88,·,-77
O=C(COC(=O)c1ccccc1)NC(=O)NC1CCCC1,-2,·,-20,·,·,20
COc1ccc(C2COC(=O)C2=N)c(NC(=O)c2ccc(Cl)cc2)c1 (configuration not stated),1,76*,-21,85,18,21
Brc1ccccc1Cn1nnc(-c2ccc(N3CCOCC3)cc2)n1,6,·,·,·,·,·
COc1cc2c(cc1NC(=O)CSc1nnc(-c3ccccc3C)n1Cc1ccco1)oc1ccccc12,-5,·,·,·,·,·
Oc1ccc(C[C@H]2CNC(=S)N2CC2CCCN2C[C@H](Cc2ccc(O)cc2)N2C[C@H](Cc3ccc(O)cc3)N(CC3CCCCCC3)C2=S)cc1 (some centres not stated),-5,·,-186,·,·,186*
COC(=O)c1cccc(Cn2ccc3ccc(-c4ccc5ccn(C(=O)c6ccccc6OC)c5c4)cc32)c1,0,·,·,·,·,·
O=C(CCC(=O)NCCCc1ccccc1)NCCCc1ccccc1,-2,-3,-62,91,-1,62*
CCN(CC)CCNC(=S)Nc1ccc2nc(N3CCN(C)CC3)cc(C)c2c1,5,1,·,96,-10,·
COc1cc2c(cc1NC(=O)Nc1ccc(F)cc1)oc1ccccc12,0,66*,?,106,0,-72
CCN(CC)c1ccc(/C=N\NC(N)=O)cc1,-3,13,-13,99,-11,13
CC(=O)N(CCc1cccc(C)c1)Cc1cc2cc(C)ccc2[nH]c1=O,-1,49*,-12,109,-41,12
CC(/C=C/c1ccccc1)=N\NC(N)=S,2,1,77*,100,·,-77
COc1cc2ccccc2cc1C(=O)NNC(=O)c1ccccc1O,-1,33,129*,88,10,-129
COC(=O)[C@H]1[C@@H](O)[C@@]2(O)c3c(OC)cc(OC)cc3O[C@@]2(c2ccc(OC)cc2)[C@@H]1c1ccc(F)cc1,-10,·,·,·,·,·
COc1ccc(C(=O)NC(=S)NNC(=O)c2ccccc2O)cc1,2,7,89*,92,-3,-89
O=C(NCCc1ccccc1)OCc1cn(Cc2cccc(Cl)c2)nn1,0,·,·,·,·,·
COc1cc(O)cc2c1[C@@H]1Oc3c(ccc(O)c3CC=C(C)C)[C@@H]1CO2,0,2,85*,107,·,-85
COc1ccc(C(=O)CSc2nnc(-c3cccs3)o2)cc1OC,-4,·,·,·,·,·
O=C(C[n+]1cc(Br)cc2ccccc21)c1ccc(Cl)cc1,-2,73*,43,96,-10,-43
Fc1ccc(Nc2ncnc3sc4c(c23)CCC4)cc1,2,22,50,82,24,-50

# High-throughput results (PubChem BioAssay)
